# Assay results from ChEMBL document CHEMBL1157638, “Fluorescent epigenetic small molecule induces expression of the tumor suppressor ras-association domain family 1A and inhibits human prostate xenograft” (J Med Chem, 2010).
# How the values were obtained:
# Format in all cases: functional
# U-251 [1] = test: Growth inhibition of human U251 cells assessed as cell growth at 10 uM relative to untreated control; conditions: read-out: Activity
# HOP-92 [2] = test: Growth inhibition of human HOP92 cells assessed as cell growth at 100 nM relative to untreated control; conditions: read-out: Activity
# Method in brief: (§1)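 Run externally at the National Cancer Institute as a 59-cell-line panel screen, with concentrations up to 100 μM. Growth was scored relative to control, where negative growth or total cell kill was possible. Data are in the Supporting Information.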
# NCI/ADR-RES = test: Growth inhibition of human NCI/ADR-RES cells assessed as cell growth at 1 uM relative to untreated control; conditions: read-out: Activity
# T47D [3] = test: Growth inhibition of human T47D cells assessed as cell growth at 10 nM relative to untreated control; conditions: read-out: Activity
# CCRF-CEM = test: Growth inhibition of human CCRF-CEM cells
# 786-0 = test: Growth inhibition of human 786-0 cells assessed as cell growth at 100 nM relative to untreated control; conditions: read-out: Activity
# NCI-H226 [4] = test: Growth inhibition of human NCI-H226 cells
# IGROV-1 [5] = test: Growth inhibition of human IGROV1 cells assessed as cell growth at 1 uM relative to untreated control; conditions: read-out: Activity
# HOP-92 [6] = test: Growth inhibition of human HOP92 cells; method in brief: as §1
# PC-3 [7] = test: Growth inhibition of human PC3 cells after 24 hrs by trypan blue exclusion method; conditions: PC-3, 24 h
# Method in brief: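 PC-3 cells grown in phenol red-free IMEM with 10% FBS, 2 mM glutamine and penicillin/streptomycin at 37 °C, 5% CO2. Seeded in triplicate at 1.5 × 10⁴ cells/well. After 24 h, treated with DMSO vehicle or 1, 5, 15, 30 or 60 μM compound for 24 h. Cells trypsinized, stained with 0.4% trypan blue, and live and dead cells counted by hemocytometer. Mean ± SEM of three independent observations.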
# SN12C = test: Growth inhibition of human SN12C cells assessed as cell growth at 10 uM relative to untreated control; conditions: read-out: Activity
# KM12 = test: Growth inhibition of human KM12 cells assessed as cell growth at 10 uM relative to untreated control; conditions: read-out: Activity
# LOX IMVI [8] = test: Growth inhibition of human LOXIMVI cells assessed as cell growth at 100 nM relative to untreated control; conditions: read-out: Activity
# LOX IMVI [9] = test: Growth inhibition of human LOXIMVI cells
# HL-60(TB) [10] = test: Growth inhibition of human HL-60(TB) cells; conditions: read-out: LC50 (the source's name)
# OVCAR-4 [11] = test: Growth inhibition of human OVCAR4 cells assessed as cell growth at 10 uM relative to untreated control; conditions: read-out: Activity
# SW-620 = test: Growth inhibition of human SW620 cells assessed as cell growth at 10 uM relative to untreated control; conditions: read-out: Activity
# ACHN = test: Growth inhibition of human ACHN cells assessed as cell growth at 100 nM relative to untreated control; conditions: read-out: Activity
# [12] = Growth inhibition of human Hs 578T cells assessed as cell growth at 1 nM relative to untreated control; conditions: read-out: Activity
# BT-549 [13] = test: Growth inhibition of human BT549 cells assessed as cell growth at 10 uM relative to untreated control; conditions: read-out: Activity
# U-251 [14] = test: Growth inhibition of human U251 cells
# IGROV-1 [15] = test: Growth inhibition of human IGROV1 cells
# BT-549 [16] = test: Growth inhibition of human BT549 cells assessed as cell growth at 100 nM relative to untreated control; conditions: read-out: Activity
# NCI-H522 [17] = test: Growth inhibition of human NCI-H522 cells assessed as cell growth at 10 nM relative to untreated control; conditions: read-out: Activity
# UO-31 = test: Growth inhibition of human UO31 cells assessed as cell growth at 100 nM relative to untreated control; conditions: read-out: Activity
# T47D [18] = test: Growth inhibition of human T47D cells
# OVCAR-4 [19] = test: Growth inhibition of human OVCAR4 cells
# MDA-MB-231 = test: Growth inhibition of human MDA-MB-231 cells assessed as cell growth at 1 nM relative to untreated control; conditions: read-out: Activity
# MCF7 [20] = test: Growth inhibition of human MCF7 cells assessed as cell growth at 100 nM relative to untreated control; conditions: read-out: Activity
# T47D [21] = test: Growth inhibition of human T47D cells assessed as cell growth at 1 nM relative to untreated control; conditions: read-out: Activity
# MDA-MB-435 = test: Growth inhibition of human MDA-MB-435 cells assessed as cell growth at 10 uM relative to untreated control; conditions: read-out: Activity
# LOX IMVI [22] = test: Growth inhibition of human LOXIMVI cells assessed as cell growth at 1 uM relative to untreated control; conditions: read-out: Activity
# [23] = Growth inhibition of human Hs 578T cells assessed as cell growth at 10 nM relative to untreated control; conditions: read-out: Activity
# HL-60(TB) [24] = test: Growth inhibition of human HL-60(TB) cells assessed as cell growth at 100 nM relative to untreated control; conditions: read-out: Activity
# SK-MEL-2 [25] = test: Growth inhibition of human SK-MEL-2 cells assessed as cell growth at 10 uM relative to untreated control; conditions: read-out: Activity
# OVCAR-5 = test: Growth inhibition of human OVCAR5 cells assessed as cell growth at 1 uM relative to untreated control; conditions: read-out: Activity
# SK-MEL-2 [26] = test: Growth inhibition of human SK-MEL-2 cells assessed as cell growth at 1 uM relative to untreated control; conditions: read-out: Activity
# MCF7 [27] = test: Growth inhibition of human MCF7 cells assessed as cell growth at 10 nM relative to untreated control; conditions: read-out: Activity
# SNB-75 = test: Growth inhibition of human SNB75 cells
# PC-3 [28] = test: Growth inhibition of human PC3 cells assessed as cell growth at 10 uM relative to untreated control; conditions: read-out: Activity
# NCI-H226 [29] = test: Growth inhibition of human NCI-H226 cells assessed as cell growth at 10 nM relative to untreated control; conditions: read-out: Activity
# MOLT-4 = test: Growth inhibition of human MOLT4 cells assessed as cell growth at 100 nM relative to untreated control; conditions: read-out: Activity
# NCI-H522 [30] = test: Growth inhibition of human NCI-H522 cells assessed as cell growth at 10 uM relative to untreated control; conditions: read-out: Activity
# EKVX = test: Growth inhibition of human EKVX cells; method in brief: as §1
# UACC-62 = test: Growth inhibition of human UACC62 cells assessed as cell growth at 10 uM relative to untreated control; conditions: read-out: Activity
# [31] = read-out: LC50 (the source's name)
smiles,measurement,setting,value
COc1ccc2c(c1)[nH]c1c(C)c(OS(=O)(=O)c3cccc4c(N(C)C)cccc34)ccc12,growth at 10 µM,U-251 [1],14%
same,growth at 0.1 µM,HOP-92 [2],91%
same,growth at 1 µM,NCI/ADR-RES,28%
same,growth at 0.01 µM,T47D [3],53%
same,GI50,CCRF-CEM,2.88 µM
same,TGI,CCRF-CEM,> 100 µM
same,CC50,CCRF-CEM; [31],> 100 µM
same,growth at 0.1 µM,786-0,105%
same,GI50,NCI-H226 [4],11.3 µM
same,TGI,NCI-H226 [4],> 100 µM
same,CC50,NCI-H226 [4]; [31],> 100 µM
same,growth at 1 µM,IGROV-1 [5],59%
same,GI50,HOP-92 [6],9.51 µM
same,TGI,HOP-92 [6],94.8 µM
same,CC50,HOP-92 [6]; [31],> 100 µM
same,GI50,PC-3 [7],1.5 µM
same,growth at 10 µM,SN12C,30%
same,growth at 10 µM,KM12,6%
same,growth at 0.1 µM,LOX IMVI [8],91%
same,GI50,LOX IMVI [9],48.4 µM
same,TGI,LOX IMVI [9],> 100 µM
same,CC50,LOX IMVI [9]; [31],> 100 µM
same,CC50,HL-60(TB) [10],> 100 µM
same,growth at 10 µM,OVCAR-4 [11],30%
same,growth at 10 µM,SW-620,9%
same,growth at 0.1 µM,ACHN,97%
same,growth at 0.001 µM,[12],105%
same,growth at 10 µM,BT-549 [13],13%
same,GI50,U-251 [14],4.28 µM
same,TGI,U-251 [14],> 100 µM
same,CC50,U-251 [14]; [31],> 100 µM
same,GI50,IGROV-1 [15],27.6 µM
same,TGI,IGROV-1 [15],> 100 µM
same,CC50,IGROV-1 [15]; [31],> 100 µM
same,growth at 0.1 µM,BT-549 [16],93%
same,growth at 0.01 µM,NCI-H522 [17],101%
same,growth at 0.1 µM,UO-31,92%
same,GI50,T47D [18],3.06 µM
same,TGI,T47D [18],> 100 µM
same,CC50,T47D [18]; [31],> 100 µM
same,GI50,OVCAR-4 [19],7.4 µM
same,TGI,OVCAR-4 [19],> 100 µM
same,CC50,OVCAR-4 [19]; [31],> 100 µM
same,growth at 0.001 µM,MDA-MB-231,97%
same,growth at 0.1 µM,MCF7 [20],81%
same,growth at 0.001 µM,T47D [21],95%
same,growth at 10 µM,MDA-MB-435,-1%
same,growth at 1 µM,LOX IMVI [22],31%
same,growth at 0.01 µM,[23],103%
same,growth at 0.1 µM,HL-60(TB) [24],69%
same,growth at 10 µM,SK-MEL-2 [25],18%
same,growth at 1 µM,OVCAR-5,101%
same,growth at 1 µM,SK-MEL-2 [26],50%
same,growth at 0.01 µM,MCF7 [27],86%
same,GI50,SNB-75,4.48 µM
same,TGI,SNB-75,47.1 µM
same,CC50,SNB-75; [31],> 100 µM
same,growth at 10 µM,PC-3 [28],7%
same,growth at 0.01 µM,NCI-H226 [29],88%
same,growth at 0.1 µM,MOLT-4,99%
same,growth at 10 µM,NCI-H522 [30],37%
same,GI50,EKVX,5.44 µM
same,TGI,EKVX,> 100 µM
same,CC50,EKVX; [31],> 100 µM
same,growth at 10 µM,UACC-62,29%
